Assay results: ChEMBL document CHEMBL3102749, “Antiprotozoal activity of dicationic 3,5-diphenylisoxazoles, their prodrugs and aza-analogues” (Bioorg Med Chem, 2014)
Active and inactive are the calls of the source. The rule behind the calls is not given here.

What was measured:
[1] = tested on: Trypanosoma brucei rhodesiense; assay: Trypanocidal activity against bloodstream form of Trypanosoma brucei rhodesiense STIB900 infected in NMRI mouse assessed as decrease in parasitemia at 25 mg/kg, po qd administered for 4 days measured once per week until 60 days by microscopic analysis; format: functional, organism-based; set-up: dose 25 mg/kg
Summary of the method: (§1)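 Mice infected with T. b. rhodesiense STIB900 received one dose daily for 4 consecutive days, 4 mice per group. Diamidines were given intraperitoneally and prodrugs orally. The primary endpoint was cures per group: a mouse counted as cured if it survived 60 days post-infection without parasitemia relapse.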

[2] = tested on: Trypanosoma brucei rhodesiense; assay: Trypanocidal activity against bloodstream form of Trypanosoma brucei rhodesiense STIB900 infected in NMRI mouse assessed as mean survival days at 25 mg/kg, po qd administered for 4 days; format: functional
Summary of the method: (§2)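 Mice infected with T. b. rhodesiense STIB900 (acute model) dosed once daily for 4 consecutive days, ip (diamidines) or oral (prodrugs). Cure means survival to 60 days post infection without parasitemia relapse. Mean survival days post infection are averaged over all mice, with cured mice counted as >60 days.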

[3] = tested on: Trypanosoma brucei rhodesiense; assay: Trypanocidal activity against bloodstream form of Trypanosoma brucei rhodesiense STIB900 infected in NMRI mouse assessed as mean survival days at 5 mg/kg, ip qd administered for 4 days; format: functional; summary of the method: as §2
[4] = tested on: Trypanosoma brucei rhodesiense; assay: Trypanocidal activity against bloodstream form of Trypanosoma brucei rhodesiense STIB900 infected in NMRI mouse assessed as decrease in parasitemia at 5 mg/kg, ip qd administered for 4 days measured once per week until 60 days by microscopic analysis; format: functional, organism-based; set-up: dose 5 mg/kg; summary of the method: as §1
L6 = assay: Cytotoxicity against rat L6 cells assessed as cell viability after 70 hrs by Alamar blue assay; format: cell-based; settings: L6, 70 h
[5] = tested on: Trypanosoma brucei rhodesiense; assay: Antitrypanosomal activity against Trypanosoma brucei rhodesiense STIB900 assessed as growth inhibition after 70 hrs by Alamar blue assay; format: functional, organism-based; settings: STIB900, 70 h
[6] = Selectivity index, ratio of IC50 for rat L6 cells to IC50 for chloroquine/pyrimethamine-resistant Plasmodium falciparum K1 infected in human red blood cells; format: toxicity, cell-based; settings: read-out: Ratio IC50
Summary of the method: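 Ratio of IC50 in L6 rat myoblast cytotoxicity assay to IC50 against P. falciparum K1; each IC50 is the mean of two independent assays.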

[7] = Selectivity index, ratio of IC50 for rat L6 cells to IC50 for Trypanosoma brucei rhodesiense STIB900; format: toxicity, cell-based; settings: read-out: Ratio IC50
Summary of the method: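 Ratio of IC50 in L6 rat myoblast cytotoxicity assay to IC50 against T. b. rhodesiense STIB900; each IC50 is the mean of two independent assays.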

Plasmodium falciparum = assay: Antiplasmodial activity against chloroquine/pyrimethamine-resistant Plasmodium falciparum K1 infected in human red blood cells assessed as [3H]-hypoxanthine incorporation incubated for 48 hrs prior to [3H]-hypoxanthine addition measured after 24 hrs by liquid scintillation counting analysis; format: functional, organism-based
[8] = tested on: Trypanosoma brucei rhodesiense; assay: Trypanocidal activity against bloodstream form of Trypanosoma brucei rhodesiense STIB900 infected in NMRI mouse assessed as mean parasitemia relapse day at 5 mg/kg, ip qd administered for 4 days; format: functional; settings: route intraperitoneal
Summary of the method: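 Mice infected with STIB900 received 4 consecutive daily intraperitoneal doses, 4 mice per group. The secondary endpoint was mean relapse day post-infection, which separates weaker compounds; mice surviving 60 days without parasitemia relapse were scored as cured.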

SMILES: COc1cc(/C(N)=N/O)ccc1-c1cc(-c2cccc(/C(N)=N/O)c2)no1.Cl.Cl
- Activity [1]: inactive
- MSD [2]: 8 days

SMILES: CO/N=C(\N)c1ccc(-c2cc(-c3cc(/C(N)=N/OC)ccc3[N+](=O)[O-])no2)cc1.Cl.Cl
- Activity [1]: inactive
- MSD [2]: 13.5 days

SMILES: Cl.Cl.Cl.N/C(=N\O)c1cccc(-c2cc(-c3ccc(/C(N)=N/O)cc3Cl)on2)c1
- Activity [1]: inactive
- MSD [2]: 8.5 days

SMILES: COc1cc(/C(N)=N/O)ccc1-c1cc(-c2cccc(/C(N)=N/O)c2)on1.Cl.Cl
- Activity [1]: inactive
- MSD [2]: 17.5 days

SMILES: CO/N=C(\N)c1cccc(-c2cc(-c3ccc(/C(N)=N/OC)cc3OC)on2)c1.Cl.Cl
- Activity [1]: inactive
- MSD [2]: 7.25 days

SMILES: COc1cc(/C(N)=N/O)ccc1-c1cc(-c2ccc(/C(N)=N/O)cc2OC)on1.Cl.Cl
- Activity [1]: inactive
- MSD [2]: 12 days

SMILES: CO/N=C(\N)c1ccc(-c2cc(-c3ccc(/C(N)=N/OC)cc3OC)no2)cc1.Cl.Cl
- Activity [1]: inactive
- MSD [2]: 27 days

SMILES: Cl.Cl.N=C(N)c1ccc(-c2cc(-c3cc(C(=N)N)ccn3)on2)cc1
- MSD ([3]; route intraperitoneal): 28.5 days
- Activity [4]: inactive
- IC50 (L6): 149000 nM
- IC50 [5]: 64.3 nM
- selectivity ratio [6]: 2570
- selectivity ratio [7]: 2320
- IC50 (Plasmodium falciparum): 58 nM

SMILES: Cl.Cl.Cl.N/C(=N\O)c1ccc(-c2cc(-c3ccc(/C(N)=N/O)cc3Cl)on2)cc1
- Activity [1]: inactive
- MSD [2]: >36.5 days

SMILES: COc1cc(C(=N)N)ccc1-c1cc(-c2cccc(C(=N)N)c2)on1.Cl.Cl
- MSD [3]: inactive
- Activity [4]: inactive
- Time [8]: 36.25 days

SMILES: Cl.Cl.N=C(N)c1ccc(-c2cc(-c3ccc(C(=N)N)nc3)on2)cn1
- IC50 (L6): 2460 nM
- Time [8]: 24 days
- IC50 [5]: 6.2 nM
- selectivity ratio [6]: 6650
- selectivity ratio [7]: 398
- IC50 (Plasmodium falciparum): 0.4 nM

SMILES: COc1c(/C(N)=N/O)cccc1-c1cc(-c2ccc(/C(N)=N/O)cc2)no1.Cl.Cl
- Activity [1]: inactive
- MSD [2]: 25.75 days

SMILES: Cl.Cl.N=C(N)c1cccc(-c2cc(-c3ccc(C(=N)N)nc3)no2)c1
- MSD ([3]; route intraperitoneal): >60 days
- Activity [4]: Active
- IC50 (L6): 2080 nM
- IC50 [5]: 1.8 nM
- selectivity ratio [6]: 3800
- selectivity ratio [7]: 1120
- IC50 (Plasmodium falciparum): 0.5 nM

SMILES: Cl.Cl.N/C(=N\O)c1cccc(-c2cc(-c3cccc(/C(N)=N/O)c3)on2)c1
- Activity [1]: inactive
- MSD [2]: 7.5 days

SMILES: Cl.Cl.N/C(=N\O)c1ccc(-c2cc(-c3cc(/C(N)=N/O)ccc3[N+](=O)[O-])no2)cc1
- Activity [1]: inactive
- MSD [2]: 7.25 days

SMILES: CO/N=C(\N)c1ccc(-c2cc(-c3ccc(/C(N)=N/OC)cc3OC)on2)cc1.Cl.Cl
- Activity [1]: inactive
- MSD [2]: 15.75 days

SMILES: Cl.Cl.Cl.N=C(N)c1ccc(-c2cc(-c3cc(C(=N)N)ccc3Cl)no2)cc1
- MSD [3]: inactive
- Activity [4]: inactive
- Time [8]: 7.75 days

SMILES: CO/N=C(\N)c1cccc(-c2cc(-c3ccc(/C(N)=N/OC)cc3Cl)on2)c1.Cl.Cl.Cl
- Activity [1]: inactive
- MSD [2]: 14 days

SMILES: Cl.Cl.N=C(N)c1cccc(-c2cc(-c3cncc(C(=N)N)c3)on2)c1
- MSD ([3]; route intraperitoneal): 21.75 days
- Activity [4]: inactive
- IC50 (L6): > 180000 nM
- IC50 [5]: 207 nM
- selectivity ratio [6]: > 9170
- selectivity ratio [7]: > 964
- IC50 (Plasmodium falciparum): 21.7 nM

SMILES: Cl.Cl.N=C(N)c1ccc(-c2cc(-c3ccc(C(=N)N)cn3)on2)cc1
- MSD ([3]; route intraperitoneal): >44 days
- IC50 (L6): 35900 nM
- IC50 [5]: 12.1 nM
- selectivity ratio [6]: 3750
- selectivity ratio [7]: 2970
- IC50 (Plasmodium falciparum): 9.6 nM

SMILES: COc1ccc(/C(N)=N/O)cc1-c1cc(-c2ccc(/C(N)=N/O)cc2)on1.Cl.Cl
- Activity [1]: inactive
- MSD [2]: 18.25 days

SMILES: Cl.Cl.N=C(N)c1cccc(-c2cc(-c3ccc(C(=N)N)cc3[N+](=O)[O-])on2)c1
- MSD [3]: inactive
- Activity [4]: inactive
- Time [8]: 12.25 days

SMILES: COc1cc(/C(N)=N/O)ccc1-c1cc(-c2ccc(/C(N)=N/O)cc2)no1.Cl.Cl
- Activity [1]: inactive
- MSD [2]: 26.25 days

SMILES: Cl.Cl.N=C(N)c1ccc(-c2cc(-c3ccc(C(=N)N)nc3)no2)cc1
- IC50 (L6): 2490 nM
- Time [8]: 25.7 days
- IC50 [5]: 5.9 nM
- selectivity ratio [6]: 6330
- selectivity ratio [7]: 423
- IC50 (Plasmodium falciparum): 0.4 nM

SMILES: COc1cc(C(=N)N)ccc1-c1cc(-c2cccc(C(=N)N)c2)no1.Cl.Cl
- MSD [3]: inactive
- Activity [4]: inactive
- Time [8]: 18 days

SMILES: Cl.Cl.N=C(N)c1cccc(-c2cc(-c3ccc(C(=N)N)cc3[N+](=O)[O-])no2)c1
- MSD [3]: inactive
- Activity [4]: inactive
- Time [8]: 13 days

SMILES: Cl.Cl.N=C(N)c1cccc(-c2cc(-c3ccc(C(=N)N)nc3)on2)c1
- MSD ([3]; route intraperitoneal): >41.75 days
- Activity [4]: inactive
- IC50 (L6): 1400 nM
- IC50 [5]: 3.7 nM
- selectivity ratio [6]: 1290
- selectivity ratio [7]: 379
- IC50 (Plasmodium falciparum): 1.1 nM

SMILES: Cl.Cl.Cl.N=C(N)c1ccc(-c2cc(-c3cc(C(=N)N)ccc3Cl)on2)cc1
- MSD [3]: inactive
- Activity [4]: inactive
- Time [8]: 8.75 days

SMILES: Cl.Cl.N=C(N)c1ccc(-c2cc(-c3cccc(C(=N)N)c3)no2)nc1
- MSD ([3]; route intraperitoneal): >38.75 days
- Activity [4]: inactive
- IC50 (L6): 115000 nM
- IC50 [5]: 7.2 nM
- selectivity ratio [6]: 27800
- selectivity ratio [7]: 15900
- IC50 (Plasmodium falciparum): 4.1 nM

SMILES: COc1c(/C(N)=N/O)cccc1-c1cc(-c2cccc(/C(N)=N/O)c2OC)on1.Cl.Cl
- Activity [1]: inactive
- MSD [2]: 6 days

SMILES: COc1ccc(C(=N)N)cc1-c1cc(-c2cc(C(=N)N)ccc2OC)on1.Cl.Cl
- MSD ([3]; route intraperitoneal): >50 days
- Activity [4]: inactive
- Time [8]: 26 days

SMILES: Cl.Cl.N=C(N)c1ccc(-c2cc(-c3cc(C(=N)N)ccc3[N+](=O)[O-])no2)cc1
- MSD ([3]; route intraperitoneal): 29.75 days
- Activity [4]: inactive
- Time [8]: 17 days

SMILES: COc1ccc(C(=N)N)cc1-c1cc(-c2cccc(C(=N)N)c2)no1.Cl.Cl
- MSD [3]: inactive
- Time [8]: 22.3 days

SMILES: Cl.Cl.N=C(N)c1ccc(-c2cc(-c3ccc(C(=N)N)nc3)on2)cc1
- MSD ([3]; route intraperitoneal): >57.25 days
- IC50 (L6): 1760 nM
- IC50 [5]: 2.7 nM
- selectivity ratio [6]: 1050
- selectivity ratio [7]: 643
- IC50 (Plasmodium falciparum): 1.7 nM

SMILES: CO/N=C(\N)c1ccc(-c2cc(-c3ccc(/C(N)=N/OC)cc3Cl)on2)cc1.Cl.Cl.Cl
- Activity [1]: inactive
- MSD [2]: 39 days

SMILES: Cl.Cl.N=C(N)c1ccc(-c2cc(-c3ccc(C(=N)N)cn3)no2)cc1
- MSD ([3]; route intraperitoneal): >52.75 days
- IC50 (L6): 46200 nM
- IC50 [5]: 50.5 nM
- selectivity ratio [6]: 2770
- selectivity ratio [7]: 915
- IC50 (Plasmodium falciparum): 16.7 nM

SMILES: Cl.Cl.N/C(=N\O)c1ccc(-c2cc(-c3cccc(/C(N)=N/O)c3)no2)cc1
- Activity [1]: inactive
- MSD [2]: 20 days

SMILES: CO/N=C(\N)c1ccc(-c2cc(-c3cccc(/C(N)=N/OC)c3)no2)cc1.Cl.Cl
- Activity [1]: inactive
- MSD [2]: 8 days

SMILES: CO/N=C(\N)c1ccc(-c2cc(-c3cccc(/C(N)=N/OC)c3)on2)cc1.Cl.Cl
- Activity [1]: inactive
- MSD [2]: 31.25 days

SMILES: Cl.Cl.N=C(N)c1ccc(-c2cc(-c3cncc(C(=N)N)c3)on2)cc1
- MSD ([3]; route intraperitoneal): >54.5 days
- IC50 (L6): 4370 nM
- IC50 [5]: 14.4 nM
- selectivity ratio [6]: 231
- selectivity ratio [7]: 302
- IC50 (Plasmodium falciparum): 18.9 nM
